The record followed here is ChEMBL document CHEMBL3243972, “Analogues of ornithine as inhibitors of ornithine decarboxylase. New deductions concerning the topography of the enzyme's active site” (J Med Chem, 1978).

Active and inactive are the calls of the source. The rule behind the calls is not given here.

For series [1], the target named is T1, Ornithine decarboxylase (Rattus norvegicus) (UniProt P09057).
T1 sequence (whole entry): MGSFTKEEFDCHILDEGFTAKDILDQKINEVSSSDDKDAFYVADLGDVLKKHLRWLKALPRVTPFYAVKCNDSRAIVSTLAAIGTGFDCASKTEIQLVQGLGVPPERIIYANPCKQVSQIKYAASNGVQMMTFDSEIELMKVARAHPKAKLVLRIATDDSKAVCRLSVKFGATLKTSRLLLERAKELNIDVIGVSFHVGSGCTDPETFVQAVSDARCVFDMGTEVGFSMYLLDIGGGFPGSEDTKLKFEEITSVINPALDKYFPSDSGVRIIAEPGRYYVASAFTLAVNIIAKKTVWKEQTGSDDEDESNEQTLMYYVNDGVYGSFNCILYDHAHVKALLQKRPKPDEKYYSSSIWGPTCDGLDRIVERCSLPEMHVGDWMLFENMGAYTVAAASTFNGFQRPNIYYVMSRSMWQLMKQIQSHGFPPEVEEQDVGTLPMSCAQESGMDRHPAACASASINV
Nature of the series: Competitive inhibition of rat liver ornithine decarboxylase using DL-[1-14C]ornithine as substrate at 1 mM after 1 hr by dixon plot analysis.

Series [2] can be described thus: Binding affinity to pyridoxal-phosphate.
Series [3] deals with T2, Ornithine decarboxylase (Rattus norvegicus, UniProt P09057).
T2 sequence (P09057 whole entry): T1 sequence (whole entry)
Put plainly: Competitive inhibition of ornithine decarboxylase in rat HTC cells using DL-[1-14C]ornithine as substrate after 1 hr by dixon plot analysis. It is filed as cell-based. Summed up:
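HTC hepatoma cell ODC; sodium phosphate pH 7.1 assay with PLP 0.1 µmol, DTT 5 µmol, DL-[1-14C]ornithine 0.043 µmol, L-ornithine 0.8 µmol, final 0.95 mL; enzyme added to start; 14CO2 measured after 1 h at 37 °C. KI from Dixon plots, or for some values from ID50 at ornithine equal to KM, taking KI = ID50/2.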

Series [4] deals with T3, Ornithine decarboxylase (Bos taurus, UniProt P27117).
T3 sequence (P27117 whole entry): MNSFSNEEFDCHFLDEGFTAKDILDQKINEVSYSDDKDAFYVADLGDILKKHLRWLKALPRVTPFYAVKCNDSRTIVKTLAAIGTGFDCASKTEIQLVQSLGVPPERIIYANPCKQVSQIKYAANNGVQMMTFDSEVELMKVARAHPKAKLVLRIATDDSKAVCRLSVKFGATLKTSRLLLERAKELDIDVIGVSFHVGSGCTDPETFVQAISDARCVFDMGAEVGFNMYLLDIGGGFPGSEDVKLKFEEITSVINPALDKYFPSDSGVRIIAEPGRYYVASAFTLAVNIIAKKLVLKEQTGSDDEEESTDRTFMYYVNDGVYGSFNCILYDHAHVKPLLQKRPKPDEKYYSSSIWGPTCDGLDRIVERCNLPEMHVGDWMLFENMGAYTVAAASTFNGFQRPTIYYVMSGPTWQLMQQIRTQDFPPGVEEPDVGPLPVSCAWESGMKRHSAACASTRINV
Nature of the series: Competitive inhibition of bull prostate ornithine decarboxylase using DL-[1-14C]ornithine as substrate after 1 hr by dixon plot analysis. The arrangement: species or system Prostate gland. Summed up:
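Bull prostate ODC purified ~fourfold: homogenized at 4 °C in Tris-HCl 10 mM pH 7.2, sucrose, EDTA, DTT 5 mM, PLP 0.1 mM; 20000g and 105000g spins, 20–50% (NH4)2SO4 cut, dialysis. Assay in 0.95 mL Tris-HCl pH 7.2 with PLP 0.1 µmol, DTT 5 µmol, DL-[1-14C]ornithine 0.043 µmol, L-ornithine 0.8 µmol; 14CO2 counted after 1 h at 37 °C; KI from Dixon plots, least-squares fit.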

The target in series [5] is T2, Ornithine decarboxylase. Nature of the series: Competitive inhibition of rat liver ornithine decarboxylase using DL-[1-14C]ornithine as substrate after 1 hr by dixon plot analysis. The procedure, abridged:
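ODC from livers of rats given thioacetamide 18 h before sacrifice, ~tenfold purified by acid treatment at pH 4.6. Incubation: sodium phosphate pH 7.1, PLP 0.1 µmol, DTT 5 µmol, DL-[1-14C]ornithine 0.043 µmol plus L-ornithine 0.8 µmol in 0.95 mL; 14CO2 release after 1 h at 37 °C; KI from Dixon plots by least-squares fit.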

Series [6] addresses T1, Ornithine decarboxylase (Rattus norvegicus). Put plainly: Competitive inhibition of ornithine decarboxylase in rat HTC cells using DL-[1-14C]ornithine as substrate at 1 mM after 1 hr by dixon plot analysis. It is filed as cell-based.
The target is the same in series [7]. Put plainly: Competitive inhibition of rat liver ornithine decarboxylase using DL-[1-14C]ornithine as substrate at 0.25 mM after 1 hr by dixon plot analysis.
Series [8] shares this target. Nature of the series: Competitive inhibition of rat liver ornithine decarboxylase using DL-[1-14C]ornithine as substrate at 4 mM after 1 hr by dixon plot analysis.
In series [9] the target is T2, Ornithine decarboxylase. Nature of the series: Competitive inhibition of Sprague-Dawley rat prostate ornithine decarboxylase using DL-[1-14C]ornithine as substrate by liquid scintillation counting analysis. More on the design: species or system Prostate gland.
Series [10] deals with Ornithine decarboxylase (Bos taurus). Nature of the series: Inhibition of bull prostate ornithine decarboxylase.
In series [11] the target is T1, Ornithine decarboxylase (Rattus norvegicus). Put plainly: Inhibition of rat prostate ornithine decarboxylase at 10 mM. The conditions noted are these: Prostate gland.

As usually defined, the inhibition is the percentage by which the read-out fell short of the control. `NCCCC(N)(CO)C(=O)O` (racemic): the inhibition result in [1] was “inactive”.
Usually Kd stands for a measure of binding affinity in units of concentration. Higher therefore signals lower affinity. As a reminder, the Ki is a measure of affinity in units of concentration, obtained from inhibition or displacement. As to `C[C@](N)(CCCN)C(=O)O`, the Kd in [2] was found to be 2350 µM. Moreover, the Ki on Ornithine decarboxylase [3] (read-out: Ki) came out at 20 µM; on Ornithine decarboxylase [4], 20 µM; on Ornithine decarboxylase [5], 19 µM.
Compound `NCCCCN` [PUTRESCINE] returned a Kd in series [2] of 800 µM.
Take `NCCC(O)C(N)C(=O)O` (racemic): the inhibition result in [6] is “inactive”.
On to `CC(N)(CCCNCCCN)C(=O)O` (racemic; 8), for which the affinity on Ornithine decarboxylase [4], expressed as Ki, was 5500 µM.
Take `N[C@H]1CC[C@@](N)(C(=O)O)CC1`: the inhibition result in series [7] was “inactive”.
As to `NCCC[C@H](N)C(=O)O` [ORNITHINE], in series [2], the dissociation constant (Kd) worked out at 1250 µM. That is a millimolar value.
As to `CC(N)(CCN)C(=O)O` (racemic), the inhibition entry in series [8] is “inactive”.
With `CC(N)(CCCCN)C(=O)O` (racemic), the inhibition entry in series [8] was “inactive”.
Compound `NCCCCNCCCN` [SPERMIDINE] showed a dissociation constant (Kd) in series [2] of 700 µM. Besides, the Ki is 3000 µM on Ornithine decarboxylase [4] and 2700 µM at Ornithine decarboxylase [9].
As for `CC(N)(CCCN)C(=O)O` (racemic), the inhibition constant Ki on Ornithine decarboxylase [3] (read-out: Ki) and at Ornithine decarboxylase [5] was 40 µM throughout.
In the case of `C[C@@](N)(CCCN)C(=O)O`, the Ki was determined as 1050 µM on Ornithine decarboxylase [3] (read-out: Ki), 1000 µM at Ornithine decarboxylase [4] and 1300 µM at Ornithine decarboxylase [5].
Take `N[C@H]1CC[C@](N)(C(=O)O)CC1`: the inhibitory constant (Ki) at Ornithine decarboxylase [3] (read-out: Ki) and on Ornithine decarboxylase [5] was 70 µM each time.
In series [2], `CNCCCC(C)(N)C(=O)O` (racemic) returned a Kd of 5360 µM. In addition, the inhibition constant Ki came to 740 µM at Ornithine decarboxylase [4] and 500 µM on Ornithine decarboxylase [5].
In series [10], `NC/C=C/C(N)C(=O)O` (racemic) showed a Ki of 4400 µM.
With `NCCC[C@@H](N)C(=O)O`, the inhibition in series [11] came to 25%.
Consider `NCCCC(N)c1nnn[nH]1` (centres undefined), for which the Ki at Ornithine decarboxylase [3] (read-out: Ki) was determined as 140 µM; on Ornithine decarboxylase [4], 70 µM; at Ornithine decarboxylase [5], 120 µM.
Turning to `CN(C)CCCC(C)(N)C(=O)O` (racemic), in series [1], the inhibition result is “inactive”.
Take `CC(N)(CCCNCCCN)C(=O)O` (racemic; 3): in [2], binding was put at a Kd of 900 µM. For the same compound, the Ki result was “Not Active” on Ornithine decarboxylase [3] (htc) and 4400 µM on Ornithine decarboxylase [4].
